Shown are actives, neighbours in structure and some others; about 2.9% of the full set was active somewhere.
RanGTP-Impb inh = inhibitors of RanGTP-importin-beta interaction, primary screen, biochemical, FRET, CFP-Ran, YFP-importin-beta, homogeneous | cell-free CFP-Ran/YFP-importin-beta FRET ratio | inhibition, % (test concentration not listed) | hit rate 1.1% among 300,000;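 active = more than half of the replicate wells show a fall in the fluorescence ratio signal beyond about 16%, limit read from the data, passing the limit was not always enough; inconclusive = exactly half of the replicate wells pass the set limit; inactive = fewer than half of replicates pass the limit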;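 note: 0% = DMSO wells and 100% = Ran loaded with GDP instead of GTP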
Runt-CBFb FRET = Runt domain-CBFb interaction inhibition; inhibition, % at 20 µM; hit rate 0.46% among 220,000; Q01196+Q13951; Cerulean-Runt/Venus-CBFb FRET ratio 530/480, 1 h;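 active = inhibition over about 50% at 20 µM in the single-dose screen, limit read from the data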;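 note: 0% = DMSO wells and 100% = excess unlabeled CBFb competitor control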
Target sequence (Q01196 whole entry, looked up, the tested form may be a part): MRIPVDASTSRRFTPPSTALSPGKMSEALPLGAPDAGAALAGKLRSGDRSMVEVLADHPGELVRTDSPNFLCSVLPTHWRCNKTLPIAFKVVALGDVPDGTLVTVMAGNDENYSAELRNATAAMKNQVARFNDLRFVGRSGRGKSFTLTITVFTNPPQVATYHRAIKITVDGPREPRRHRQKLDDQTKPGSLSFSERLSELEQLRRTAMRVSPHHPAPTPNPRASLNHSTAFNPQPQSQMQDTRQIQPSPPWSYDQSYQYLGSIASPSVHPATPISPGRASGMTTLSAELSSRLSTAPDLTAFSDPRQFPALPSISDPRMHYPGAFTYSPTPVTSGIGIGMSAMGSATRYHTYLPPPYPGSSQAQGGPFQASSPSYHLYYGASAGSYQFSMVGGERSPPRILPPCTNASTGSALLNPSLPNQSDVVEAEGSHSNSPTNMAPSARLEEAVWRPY
Target sequence (Q13951 whole entry, looked up, the tested form may be a part): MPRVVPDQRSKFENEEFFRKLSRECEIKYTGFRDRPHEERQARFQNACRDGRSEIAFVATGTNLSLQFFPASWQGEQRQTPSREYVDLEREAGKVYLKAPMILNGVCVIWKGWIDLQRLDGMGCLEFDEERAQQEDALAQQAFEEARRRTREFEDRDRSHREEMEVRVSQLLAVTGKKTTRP
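Assay system: Cerulean-Runt domain fusion protein, energy donor; Signal: fluorescence energy transfer, 422 nm excitation, 530/480 nm emission; Timing: 1 h compound exposure, room temperature; Control set: unlabeled CBFb; Medium: Tris buffer pH 7.5 with salts and BSA; Compound: single test concentration of 20 µM, 1% DMSO final; Probe or stimulus: Venus-CBFb 100 nM.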
Runt-SMMHC FRET = inhibitors of human RUNX1 Runt domain binding to CBFb-SMMHC. Cerulean-Runt/Venus-CBFb-SMMHC FRET ratio 530/480, 1 h. inhibition, % at 20 µM. AID 1434. hit rate 0.74% among 220,000. Q01196+Q13951;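 active = mean inhibition across duplicate retests at 20 µM reaching about 50%, limit read from the data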;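 note: 0% = DMSO wells and 100% = wells with excess untagged CBFb-SMMHC; inhibitors lower the FRET ratio by blocking Runt binding to CBFb-SMMHC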
proKLK7 act = activates the human kallikrein-7 zymogen. P49862. hit rate 0.9% among 370,000. activation, % at 7 µM. purified proKLK7, EDANS-DABCYL substrate fluorescence; 100% is mature enzyme control, 0% vehicle;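 active = activation above the mean of all tested compounds plus 3 SD, computed per campaign excluding outliers beyond control limits, cut at about 13% in these data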
Wee1 degr inh = blocks degradation of human Wee1 kinase; P30291; HeLa Luc-Wee1K328M stability, luciferase luminescence; 100% = proteasome inhibitor MG132 effect; reporter increase, % at 5 µM; hit rate 1.2% among 220,000;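 active = activation above the mean of all tested compounds plus 3 SD, set per screening run, cut at about 8.8% in these data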;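 note: cells exposed to compound for 20 h before luminescence read; 0% = DMSO alone and 100% = MG132 at 30 µM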
AI-2 QS modul = modulates the Vibrio harveyi AI-2 quorum sensing system; activity change, % at 7.5 µM; hit rate 0.4% among 300,000; AID 2094; Vibrio harveyi JMH597 AI-2 luminescence/OD600 ratio, 9 h; active compounds read low; strain lacks LuxN and CqsS sensors; 0 = neutral-control median; in the data active = activity change below about -75%, passing the limit was not always enough; inconclusive = no clear call, values can overlap the other calls;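 note: luminescence divided by OD600 gain over 9 h not by final OD600 alone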
An asterisk follows results filed as active; ? = inconclusive; nt = no result given.

SMILES	RanGTP-Impb inh	Runt-CBFb FRET	Runt-SMMHC FRET	proKLK7 act	Wee1 degr inh	AI-2 QS modul
O=c1[nH]c(N/N=C\c2ccc(F)cc2)nc2ccccc12	38.3*	15.7	18.7	-34.4	2.3	9.0
Cc1ccc(NC(=O)[C@@H]2O[C@H](CO)[C@H](O)[C@H](O)[C@H]2O)cc1C(F)(F)F	nt	nt	nt	0.3	nt	nt
c1ccc(Cn2c(-c3cccs3)nc3nc4ccccc4nc32)cc1	?	23.1	65.0*	-1.9	5.2	22.1
CC(=O)/C(=C\N(C)C)Sc1ccc(Cl)cc1	1.6	3.4	-5.6	0.1	9.1*	12.0
COc1cccc(C(=O)Nc2nnc(-c3ccc(F)cc3)o2)c1	-0.4	2.7	-1.4	-0.6	nt	-88.2*
CCCc1nc2ccc(NC(=O)NCCC(=O)OCC)cc2c(=O)n1Cc1ccc(Cl)cc1	-1.4	-7.1	0.9	0.2	2.3	5.4
C[C@H]1c2cccc(O)c2C(O)=C2C(=O)[C@]3(O)C(O)=C(C(N)=O)C(=O)[C@@H](N(C)C)C3[C@@H](O)C21 (some centres not stated)	-5.4	nt	nt	-2.0	nt	-119.7*
O=c1c(O)c(-c2ccccc2)oc2ccccc12	nt	nt	nt	-8.3	nt	nt
COc1ccc(-n2c(C)cc(C(=O)CN3C(=O)c4ccccc4C3=O)c2C)cc1	-1.7	-1.8	-2.0	0.2	0.6	1.0
Cc1cccc(C(=O)NC(=S)NNC(=O)Cc2ccccc2)c1	1.8	8.9	0.7	-0.5	-1.7	-90.6*
CCCCCCc1cc2cc(C(=O)Nc3ccccc3)c(=O)oc2cc1O	116.9*	113.0*	58.5*	-0.6	-2.2	5.5
COc1ccc(/C=C/C(=O)N2CCN(C)CC2)cc1S(=O)(=O)N1CCCCC1	76.7*	1.8	2.1	-0.7	-1.0	-1.6
CC1(Cc2ccc(C(F)(F)F)o2)C(=O)Nc2cc(-c3ccc(F)cc3F)ccc21 (configuration not stated)	nt	nt	nt	-0.2	nt	nt
NC(=O)c1cc[n+](CC(=O)NC(=O)Nc2ccccc2)cc1	nt	nt	nt	1.0	nt	nt
CCOC(=O)c1cc2c(=O)n3ccccc3nc2n(Cc2ccco2)c1=NC(=O)c1ccccc1OCC	0.6	73.5*	87.5*	10.6	-2.4	2.9
N#CC1=C(SCC(=O)c2ccc(Br)cc2)NC2=C(C(=O)CCC2)C1c1ccco1 (configuration not stated)	nt	4.6	-5.7	1.0	10.9*	nt
Cc1cc(C)c2c(=O)n(CC(=O)NC3CCCC3)sc2n1	-1.9	1.5	52.6*	0.0	-0.4	56.4
COc1ccccc1CNC(=O)CCNS(=O)(=O)/C=C/c1ccc(C)cc1	nt	nt	nt	0.5	nt	nt
COc1ccc(C(=O)NCC(=O)OCC(=O)c2cc(OC)c(OC)c(OC)c2)cc1OC	1.0	0.2	-1.1	-0.5	-2.8	12.9
CCOC(=O)c1cc2c(=O)n3ccccc3nc2n(Cc2ccco2)c1=NC(=O)c1cccnc1	2.7	52.0*	46.5	-0.7	-0.2	16.5
Cc1cc(NS(=O)(=O)c2ccc(NC(=O)Nc3ccc4c(c3)OCO4)cc2)no1	7.7	4.4	-1.2	0.0	8.9*	-6.1
O=C(NNc1nc2cc3c(cc2s1)OCCO3)c1ccc(F)cc1	3.8	34.8	4.7	0.3	-1.2	-89.9*
S=c1[nH]nc(-c2c[nH]c3ccccc23)o1	4.2	nt	nt	-1.0	nt	0.5
Cc1c(C(=O)N2CCCCC2)nn(-c2ccc(Cl)cc2)c(=O)c1C#N	0.3	-2.0	-0.1	8.7	-3.0	11.9
Cc1nc2c(sc3nc4c(cc32)COC(C)(C)C4)c(=O)n1CC(=O)NCc1ccco1	4.3	nt	nt	nt	9.3*	-8.0
Clc1ccc(Cn2nnc(-c3ccccc3)n2)cc1	-1.0	-2.8	-0.1	0.2	0.9	-80.8*
COC(=O)c1ccccc1NC(=O)NC1CCN(Cc2ccccc2)CC1	-1.2	90.9*	-2.7	-0.3	-0.8	19.2
COc1ccc(C)cc1NC(=O)c1cc2c(CO)cnc(C)c2oc1=N	-1.2	-3.0	-1.3	-0.6	9.2*	6.8
CCOC(=O)N1CCc2c(sc(N)c2C#N)C1	-2.7	14.2	1.0	0.3	-2.0	14.0

Compound activity (PubChem)
